Results as given in ChEMBL document CHEMBL4706589, “Discovery of 5-bromo-4-phenoxy-N-phenylpyrimidin-2-amine derivatives as novel ULK1 inhibitors that block autophagy and induce apoptosis in non-small cell lung cancer” (Eur J Med Chem, 2020).

Legend:
[1] = molecular target: T1, Serine/threonine-protein kinase ULK1 (Homo sapiens) (UniProt O75385); assay: Inhibition of recombinant human ULK1 at 10 uM preincubated for 60 mins followed by substrate addition and measured after 30 mins by ADP-glo assay; conditions: time 90.0 min
T1 sequence (whole entry): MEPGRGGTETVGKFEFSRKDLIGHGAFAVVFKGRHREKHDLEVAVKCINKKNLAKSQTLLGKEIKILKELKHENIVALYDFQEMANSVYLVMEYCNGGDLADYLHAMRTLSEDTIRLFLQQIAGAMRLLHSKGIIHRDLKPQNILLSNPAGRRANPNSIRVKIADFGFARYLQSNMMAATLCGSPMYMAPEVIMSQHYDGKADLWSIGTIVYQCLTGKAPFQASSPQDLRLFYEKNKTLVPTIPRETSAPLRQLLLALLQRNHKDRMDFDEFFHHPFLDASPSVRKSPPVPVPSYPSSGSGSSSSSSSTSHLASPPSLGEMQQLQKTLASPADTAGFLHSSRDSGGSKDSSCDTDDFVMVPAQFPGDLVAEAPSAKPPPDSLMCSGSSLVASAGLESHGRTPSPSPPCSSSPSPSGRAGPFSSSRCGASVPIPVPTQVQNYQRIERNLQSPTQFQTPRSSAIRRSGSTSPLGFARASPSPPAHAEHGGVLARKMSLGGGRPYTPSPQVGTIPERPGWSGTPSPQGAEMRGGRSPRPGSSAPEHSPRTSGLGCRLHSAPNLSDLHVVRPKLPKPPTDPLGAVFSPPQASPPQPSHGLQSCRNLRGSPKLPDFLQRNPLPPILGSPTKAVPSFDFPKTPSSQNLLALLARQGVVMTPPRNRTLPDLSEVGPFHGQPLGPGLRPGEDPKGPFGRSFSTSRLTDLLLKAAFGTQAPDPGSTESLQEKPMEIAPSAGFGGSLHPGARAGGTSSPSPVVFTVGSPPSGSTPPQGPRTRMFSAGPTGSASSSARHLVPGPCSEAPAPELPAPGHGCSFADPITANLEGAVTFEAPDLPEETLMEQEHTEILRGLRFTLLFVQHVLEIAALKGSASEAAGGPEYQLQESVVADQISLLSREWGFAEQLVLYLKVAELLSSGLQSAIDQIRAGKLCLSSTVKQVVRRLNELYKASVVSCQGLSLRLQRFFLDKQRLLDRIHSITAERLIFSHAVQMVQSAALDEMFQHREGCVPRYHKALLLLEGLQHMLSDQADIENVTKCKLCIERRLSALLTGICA
Outline: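 Recombinant ULK1 activity was measured by ADP-Glo luminescence of ADP formed, in 40 mM Tris pH 7.5, 20 mM MgCl₂, 0.1 mg/ml BSA and […]. After the kinase reaction, plates were mixed 2 min and held 40 min at room temperature. Detection reagent was then added for 30 min at room temperature before luminescence was read.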

MDA-MB-468 = assay: Antiproliferative activity against human MDA-MB-468 cells assessed as reduction in cell viability after 24 hrs by MTT assay; assay type: functional, cell-based; conditions: MDA-MB-468, 24 h
Outline: (§1)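 Cells seeded at 5.5 × 10⁴ cells/mL in 96-well plates and grown 24 h before exposure to graded compound concentrations. Viability read by MTT after 24 h. A549, MCF-7 and MDA-MB-468 were kept in DMEM with 10% FBS under 5% CO₂; HL60 and U937 in RPMI 1640 with 10% FBS. IC50 taken as mean of triplicate tests.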

U-937 = assay: Antiproliferative activity against human U937 cells assessed as reduction in cell viability after 24 hrs by MTT assay; assay type: functional, cell-based; conditions: U-937, 24 h; outline: as §1
MCF7 = assay: Antiproliferative activity against human MCF-7 cells assessed as reduction in cell viability after 24 hrs by MTT assay; assay type: functional, cell-based; conditions: MCF7, 24 h; outline: as §1
HL-60 = assay: Antiproliferative activity against human HL60 cells assessed as reduction in cell viability after 24 hrs by MTT assay; assay type: functional, cell-based; conditions: HL-60, 24 h; outline: as §1
A549 = assay: Antiproliferative activity against human A549 cells assessed as reduction in cell viability after 24 hrs by MTT assay; assay type: functional, cell-based; conditions: A549, 24 h; outline: as §1

| Compound | inhibition [1] | IC50 (MDA-MB-468) | IC50 (U-937) | IC50 (MCF7) | IC50 (HL-60) | IC50 (A549) |
| --- | --- | --- | --- | --- | --- | --- |
| O=[N+]([O-])c1ccc(Oc2nc(Nc3ccc(Cl)cc3)ncc2Br)c(F)c1 | 15.7% | > 50 µM | 43.1 µM | > 50 µM | > 50 µM | 37.6 µM |
| CCN(CC)CCNc1nc(Nc2cc(OC)c(OC)c(OC)c2)ncc1I | 44.9% | 32.3 µM | 22 µM | 32.7 µM | 21.6 µM | 16.9 µM |
| Cc1cccc(Nc2ncc(Br)c(Oc3cccc(F)c3)n2)c1 | 49.3% | 29.2 µM | 19.4 µM | 26.8 µM | 15.5 µM | 13.9 µM |
| CNC(=O)c1ccccc1Oc1nc(Nc2cccc(Br)c2)ncc1Br | 62.7% | 31.9 µM | 49 µM | 42.5 µM | 38.7 µM | 10.6 µM |
| CNC(=O)c1ccccc1Oc1nc(Nc2cc(OC)c(OC)c(OC)c2)ncc1Br | – | 18.4 µM | 25.1 µM | 26.2 µM | 18.9 µM | 6.78 µM |
| CCOc1ccccc1Oc1nc(Nc2cccc(C)c2)ncc1Br | 75.7% | 31.4 µM | 38.6 µM | 39.1 µM | 34.7 µM | 20.3 µM |
| COc1cc(Nc2nccc(NCCCN)n2)cc(OC)c1OC | 17.7% | 45.8 µM | > 50 µM | > 50 µM | > 50 µM | 29.7 µM |
| CCN(CC)CCNc1ccnc(Nc2cc(OC)c(OC)c(OC)c2)n1 | 13.4% | > 50 µM | > 50 µM | > 50 µM | > 50 µM | 46.4 µM |
| CNC(=O)c1ccccc1Oc1nc(Nc2ccccc2F)ncc1Br | 27.4% | > 50 µM | > 50 µM | > 50 µM | > 50 µM | 35.5 µM |
| CNC(=O)c1ccccc1Oc1nc(Nc2cccc(OC)c2)ncc1Br | 50.5% | 17.8 µM | 24.3 µM | 18.2 µM | 16.2 µM | 6.23 µM |
| O=[N+]([O-])c1ccc(Oc2nc(Nc3ccc(Br)cc3)ncc2Br)c(F)c1 | 12.5% | > 50 µM | > 50 µM | > 50 µM | > 50 µM | 51 µM |
| CNC(=O)c1ccccc1Oc1nc(Nc2ccc(Cl)cc2F)ncc1Br | 17.8% | > 50 µM | > 50 µM | > 50 µM | > 50 µM | 38.1 µM |
| CNC(=O)c1ccccc1Oc1nc(Nc2cccc(C(C)C)c2)ncc1Br | 84% | 19.4 µM | 14.1 µM | 26.5 µM | 17.5 µM | 7.14 µM |
| CNC(=O)c1ccccc1Oc1nc(Nc2ccc(Br)cc2)ncc1Br | 40.1% | 36.6 µM | > 50 µM | > 50 µM | 39.7 µM | 23.5 µM |
| CNC(=O)c1ccccc1Oc1nc(Nc2ccc3c(c2)OCO3)ncc1Br | 22.2% | > 50 µM | > 50 µM | > 50 µM | > 50 µM | > 50 µM |
| CNC(=O)c1ccccc1Oc1nc(Nc2ccccc2OC)ncc1Br | 19.2% | > 50 µM | 52.1 µM | > 50 µM | > 50 µM | 40.5 µM |
| Cc1cccc(Nc2ncc(Br)c(Oc3ccc(Br)cc3)n2)c1 | 25.7% | 31.3 µM | 18.6 µM | 19.1 µM | 14.7 µM | 10.3 µM |
| Cc1cccc(Nc2ncc(Br)c(Oc3cc(Cl)cc(Cl)c3)n2)c1 | 3.78% | > 50 µM | > 50 µM | > 50 µM | > 50 µM | 43.9 µM |
| COc1cc(Nc2ncc(I)c(NCCCN)n2)cc(OC)c1OC | 32.3% | > 50 µM | 39.9 µM | > 50 µM | 43.4 µM | 39.6 µM |
| Cc1cccc(Nc2ncc(Br)c(Oc3cccc([N+](=O)[O-])c3)n2)c1 | 40.2% | 36.7 µM | 51.2 µM | > 50 µM | 38.7 µM | 24.6 µM |
| CNC(=O)c1ccccc1Oc1nc(Nc2ccc(C(F)(F)F)cc2)ncc1Br | 21.6% | > 50 µM | > 50 µM | > 50 µM | > 50 µM | > 50 µM |
| CNC(=O)c1ccccc1Oc1nc(Nc2cccc(C)c2)ncc1Br | 73.7% | 18.6 µM | 15.9 µM | 16.6 µM | 16.2 µM | 6.1 µM |
| CNC(=O)c1ccccc1Oc1nc(Nc2ccc(C)cc2C)ncc1Br | 38.2% | 40.7 µM | 49.6 µM | 44.7 µM | 32.3 µM | 27.3 µM |
| CNC(=O)c1ccccc1Oc1nc(Nc2cccc(C(F)(F)F)c2)ncc1Br | 38.8% | 32.8 µM | 45.5 µM | 57.8 µM | 44 µM | 28.3 µM |
| Cc1cccc(Nc2ncc(Br)c(Oc3ccc(OCc4ccccc4)cc3)n2)c1 | 16.3% | > 50 µM | > 50 µM | > 50 µM | > 50 µM | 48.7 µM |
